# Screening results as filed in PubChem.
# Shown are actives, neighbours in structure and some others; about 4.6% of the full set was active somewhere.
# GPR7 antag – GPR7 receptor antagonists, primary screen, cell-based, fluorescence, single concentration. Neuropeptides B/W receptor type 1 (Homo sapiens), P48145. GPR7-expressing cells, fluorescence antagonist assay. inhibition, % at 4.4 µM. actives 1.1% (n = 290,000); in the data active = inhibition above about 16%, passing the limit was not always enough;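 note: cells stimulated with the agonist NPW; 0% = agonist with vehicle and 100% = vehicle without agonist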
# TAAR1 antagonist – human TAAR1 antagonists, primary screen, Fluo-8 calcium fluorescence, CHO RD-HGA16 cells | Trace amine-associated receptor 1 (Homo sapiens), Q96RJ0 | antagonist | inhibition, % at 3 µM | actives 1.5% (n = 360,000) | AID 624466, 2012;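 active = inhibition above a per-plate cutoff, the mean inhibition of test compounds on that plate plus 3 SD, cut at about 49% in these data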;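 note: 0% = DMSO plus EC80 beta-PEA response and 100% = DMSO alone without agonist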
# Target sequence (Q96RJ0 whole entry, looked up): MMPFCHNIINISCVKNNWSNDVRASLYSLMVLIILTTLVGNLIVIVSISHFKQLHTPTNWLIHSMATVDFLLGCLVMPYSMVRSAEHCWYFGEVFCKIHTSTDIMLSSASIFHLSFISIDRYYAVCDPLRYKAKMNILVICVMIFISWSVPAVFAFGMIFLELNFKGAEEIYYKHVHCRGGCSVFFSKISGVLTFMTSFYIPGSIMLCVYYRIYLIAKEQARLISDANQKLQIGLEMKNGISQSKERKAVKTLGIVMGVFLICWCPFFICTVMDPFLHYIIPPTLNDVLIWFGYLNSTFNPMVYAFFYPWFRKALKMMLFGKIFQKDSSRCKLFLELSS
#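 Material: RD-HGA16 CHO cells with stable hTAAR1 and Gα16; Dosing: single nominal final test compound concentration of 3 µM; Schedule: seeding 17-24 h prior, 75-min 37 °C, 30-min RT dye loading; Detection: kinetic Fluo-8 calcium fluorescence measurement; Measure: % inhibition from peak post-agonist over basal fluorescence ratio; Benchmarks: vehicle and agonist controls.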
# OX1R antag-1 – antagonists of human orexin 1 receptor (OX1R). inhibition, % at 6.6 µM. actives 1.8% (n = 330,000). OX1R-expressing cells, FRET antagonist read-out; in the data active = inhibition mostly above about 38%, no sharp cut-off; inactive = mostly below about 40%;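 note: 0% = agonist challenge alone and 100% = reference antagonist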
# OX1R antag-2 – OX1R (HCRTR1) antagonists, primary screen, fluorescence, CHO/OX1R cells, Fluo-8 calcium, orexin A | Orexin/Hypocretin receptor type 1 (Homo sapiens), O43613 | Fluo-8 calcium fluorescence | inhibition, % at 5 µM | actives 0.43% (n = 330,000);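 active = inhibition above its plate's threshold, mean inhibition of all tested compounds on the plate plus 3 SD, cut at about 37% in these data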;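 note: 0% = orexin A challenge wells and 100% = SB-334867-A antagonist wells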
# CHO parental Ca – ATP-evoked calcium signal inhibitors, parental CHO, primary screen, counter-screen for OX1R antagonist project, cell-based, fluorescence, Fluo-8 calcium dye. parental CHO-K1, ATP-induced calcium, Fluo-8 fluorescence. inhibition, % at 5.6 µM. actives 0.63% (n = 330,000);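 active = inhibition above that plate's mean sample inhibition plus 3 SD, cut at about 26% in these data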;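 note: 0% = ATP-challenged DMSO wells and 100% = DMSO wells without ATP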
#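 Material: Parental CHO cells | Reagent: ATP | Compound dosing: Single nominal dose of 5.6 µM per compound | Detection: Intracellular calcium via Fluo-8 no-wash fluorescent dye | Read-out: % inhibition of ATP-induced calcium mobilization | Benchmarks: Low control ATP plus DMSO, high control DMSO only | Replicates: Singlicate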
# TAAR1 ag – human TAAR1 agonists, primary screen, Fluo-8 calcium fluorescence, CHO RD-HGA16 cells | AID 624467, 2012 | vehicle wells 0%, saturating PEA agonist 100% | actives 0.99% (n = 360,000) | activation, % at 3 µM;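 active = activation above the mean activation of all test compounds in the run plus 3 SD, cut at about 38% in these data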
#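 Benchmarks: low control DMSO, high control PEA (EC100); System: CHO RD-HGA16 cells carrying human TAAR1 plus Gα16; Detection: Fluo-8 fluorescence, 5 s baseline then 140 s kinetic read; Schedule: 17-24 h plating, Fluo-8 75 min 37 °C, 30 min RT; Read-out basis: % activation from peak over basal fluorescence ratio, DMSO-to-PEA scaled.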
# Active calls of the source: *; / = not tested or not shown.
SMILES,GPR7 antag,TAAR1 antagonist,OX1R antag-1,OX1R antag-2,CHO parental Ca,TAAR1 ag
CCOC(=O)c1sc(NC(=O)c2sccc2C)cc1C,-8.5,-11.9,42.0*,-19.4,-5.4,-3.6
CC1CCCN(S(=O)(=O)c2cc(C(=O)NCc3ccco3)ccc2Cl)C1 (stereo not given),/,1.2,4.2,-14.6,-7.8,-1.8
CCOc1ccc(NC(=O)COc2ccc(C(=O)NCc3cccnc3)cc2OC)cc1,/,-9.9,11.2,-28.9,-15.1,4.7
COc1ccc(/C=C/C(=O)NC(=S)Nc2cc([N+](=O)[O-])ccc2O)cc1OC,-1.7,14.0,59.6*,-6.2,-19.4,7.8
O=C(C1CCCN(S(=O)(=O)c2ccccc2)C1)N1CCCCC1 (stereo not given),2.1,-3.4,28.2,-17.0,-14.1,0.5
CCOC(=O)c1[nH]c(C)c(CN(CCc2ccccc2)S(C)(=O)=O)c1C,-2.2,-3.7,16.1,-12.9,-15.9,0.1
O=C(NNc1ccc([N+](=O)[O-])cn1)Nc1ccc(N=Nc2ccccc2)cc1,/,16.5,/,/,/,45.3*
CCOc1cc(/C=C2\CCC/C(=C\c3cc(Cl)c(O)c(OCC)c3)C2=O)cc(Cl)c1O,11.5,55.8*,75.1*,28.6,21.4,6.1
COc1ccc(/C=C/C(=O)Oc2cccc(/C=N/NC(=O)c3cccc(F)c3)c2)cc1,18.5*,35.3,12.3,4.8,-3.0,6.7
CCN(CC)CCCN(Cc1cc2cc3c(cc2[nH]c1=O)OCO3)C(=S)NCCOC,-10.4,-16.4,5.8,-16.5,-5.8,2.5
COc1ccc(C2c3[nH]c4ccccc4c3CCN2Cc2cccn2-c2ncccn2)cc1C (stereo not given),29.8*,1.4,26.1,-21.8,-32.6,1.0
COc1cccc(-c2cnc3c(NC=O)cc(-c4cccc(NC(C)=O)c4)cn23)c1,/,55.1*,/,/,/,9.0
Cc1cccc(C)c1-n1nnnc1C1(C)CCC(=O)N1Cc1ccc(F)cc1 (stereo not given),/,-19.3,/,/,/,-0.6
Cc1ccc(OCCCCNC2CCCCC2)c(C)c1,6.6,-4.9,6.2,-7.0,-17.7,11.3
CCOc1ccc2oc(C(=O)Nc3ccc4c(c3)OCO4)c(C)c2c1,-16.4,-1.0,12.4,-34.7,-20.1,0.8
c1ccc(CNc2nc(NCc3ccccc3)c3sccc3n2)cc1,/,104.3*,/,/,/,73.5*
O=C(Nc1cccc(F)c1)Nc1ccc2c(c1)CCC2,-4.4,14.1,24.4,-1.6,22.2,0.8
COc1ccc(C(C(=O)Nc2ccc(F)cc2)N2CCN(CC(=O)N3CCCC3)CC2)cc1 (stereo not given),/,-2.3,/,/,/,-0.9
O=C(CN1CCN(S(=O)(=O)N2CCCCC2)CC1)Nc1cc(Cl)cc(Cl)c1,9.0,13.3,1.5,-30.4,-23.4,-2.8
CCOC(=O)C1CCN(C(=O)c2ccc3c(c2)NC(=O)/C(=C/c2ccccc2)S3)CC1,12.8,13.6,-1.8,-24.2,-15.2,-1.8
O=C(N/N=C/c1ccccc1[N+](=O)[O-])c1ccc2nc[nH]c2c1,-12.6,6.4,15.5,-5.8,1.6,2.6
CC(=O)N1CCOc2ccc(S(=O)(=O)NCCc3cccc(C)c3)cc21,-0.2,8.5,9.8,-19.3,-14.8,46.7*
O=C(COc1ccc(F)cc1Cl)Nc1cccc(S(=O)(=O)N2CCCC2)c1,/,14.0,-1.1,46.7*,29.5,4.3
C=CC[n+]1c(/C=C2\C=Cc3cc(C)ccc3N2CC)ccc2ccccc21,35.4*,36.6,114.0*,68.9*,56.2*,14.0
CC(OC(=O)c1ccc([N+](=O)[O-])o1)C(=O)Nc1nc(-c2ccc(F)c(F)c2)cs1 (stereo not given),/,58.6*,/,/,/,6.0
COc1cc(/C=C2\C(=O)N(CCC#N)N=C2C)ccc1OCC(=O)Nc1ccccc1,6.2,54.3*,7.4,9.6,7.0,13.3
CC(C)C(NS(=O)(=O)c1cccc2nsnc12)C(=O)NC1CCCCC1C (stereo not given),-0.8,/,45.7*,-7.4,-11.7,/
